Screening data (PubChem BioAssay)
Only some compounds are listed: those with a hit (about 11% of all), similar ones and a draw of the others.
M1 ag: M1 muscarinic receptor agonists, primary screen, CHO-M1 cells, Fluo-4 calcium, agonist mode; Muscarinic acetylcholine receptor M1; Fluo-4 calcium fluorescence; active compounds read high; B-score at 10 µM; 3% of 64,000 active;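 active = fluorescence rise, raw or as B-score row- and column-corrected plate score, outside the 99.7% band of its plate's samples, either direction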
S1P1 ag pot: S1P1 agonists and agonism potentiators, primary screen, cell-based, primary and confirmation screens, CRE-bla reporter. 0.57% of 56,000 active. Sphingosine 1-phosphate receptor 1 (Homo sapiens), P21453. S1P1 CRE-bla cells, forskolin, beta-lactamase FRET, potentiator mode; S1P1 agonist co-added at EC20, 2 nM; 100% = saturating reference agonist, 0% = basal. activation, % at 9.5 µM;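 active = activation above a cutoff set at the mean activation of all tested compounds plus 3 SD, cut at about 54% in these data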;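 note: forskolin at 4 µM as EC80 and the EC20 agonist is SEW2871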
S1P3 ag: human S1P3 receptor agonists, primary screen, cell-based, primary and confirmation, NFAT-BLA reporter | Sphingosine 1-phosphate receptor 3 (Homo sapiens), Q99500 | S1P3 NFAT-BLA reporter cells, agonism, FRET ratio; relative to 1 µM S1P, basal subtracted | activation, % at 4.5 µM | 0.1% of 60,000 active;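 active = activation above the screen-wide mean plus 3 SD, cut at about 4.5% in these data, passing the limit was not always enough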
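Assay system: stable CHO line with human S1P3, Gα16, NFAT-BLA reporter; Detection: FRET β-lactamase substrate fluorescence, excitation 405 nm, 460/535 nm emission ratio, background-subtracted; Read-out: percent activation versus median 1 µM S1P response, basal-subtracted, per plate; Incubation: cells plated overnight, compound 4 h 37 °C, substrate 2 h RT.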
M1 antagonist: antagonists of rat M1 muscarinic receptor; Muscarinic acetylcholine receptor M1 (Rattus norvegicus), P08482; CHO-M1 cells, Fluo-4 calcium, ACh EC80 antagonist mode; active compounds read low; B-score at 10 µM; 3.4% of 64,000 active;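 active = calcium fluorescence response, raw or row-and-column corrected B-score, differing from the plate sample mean either way at a set confidence level, mostly lower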
D1 mod: D1 CRE-luciferase signal change, two-sided – cell-based, HEK293 D1, dopamine EC30, D1 allosteric modulator project, primary screen | D(1A) dopamine receptor (Homo sapiens), P21728 | dopamine EC30 potentiation; actives deviate in either direction | AID 641, 2007 | 5.9% of 58,000 active | B-score at 10 µM;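 active = luminescence count or its row- and column-corrected plate score outside the 99.7% band of the plate's sample wells, on either side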
Target sequence (P21728 whole entry, looked up): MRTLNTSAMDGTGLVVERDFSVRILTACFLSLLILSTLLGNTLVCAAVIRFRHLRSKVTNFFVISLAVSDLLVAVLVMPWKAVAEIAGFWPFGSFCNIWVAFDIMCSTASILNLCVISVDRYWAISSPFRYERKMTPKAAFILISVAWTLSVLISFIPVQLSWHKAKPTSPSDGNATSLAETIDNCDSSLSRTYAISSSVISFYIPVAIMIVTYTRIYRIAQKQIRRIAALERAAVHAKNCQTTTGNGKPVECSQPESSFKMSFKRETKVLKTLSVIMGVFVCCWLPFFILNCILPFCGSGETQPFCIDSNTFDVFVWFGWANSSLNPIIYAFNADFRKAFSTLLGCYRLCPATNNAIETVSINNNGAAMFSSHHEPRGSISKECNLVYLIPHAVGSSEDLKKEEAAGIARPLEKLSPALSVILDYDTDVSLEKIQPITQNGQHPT
D1 mod confirm: D1 receptor positive allosteric modulators, retest, confirmation, cell-based, HEK293 D1, CRE-luciferase, duplicate | 88% of 2,200 active | AID 642, 2007 | luminescence at 10 µM | dopamine EC30 potentiation; active compounds read high | shares compounds with D1 mod;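 active = luminescence in either of two replicates above the same-plate mean plus 3 SD of the low-dose dopamine control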
D1 no dopamine: D1 receptor agonism without dopamine, confirmation, mechanism study for D1 allosteric modulator project, cell-based, HEK293 D1, CRE-luciferase, secondary assay 1; shares compounds with D1 mod; luminescence, no dopamine; active compounds read high; luminescence at 10 µM; 0.8% of 1,900 active; AID 646, 2007; in the data active = luminescence above about 3900
Isoprot counter: counter-screen for D1 modulators: isoproterenol response in HEK293 cells. 63% of 2,200 active. shares compounds with D1 mod. luminescence at 10 µM. AID 647. HEK293 D1 CRE-luciferase, isoproterenol EC30 counter-screen; active compounds read high;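 active = luminescence in either replicate above plate mean of wells with a partly effective reference agonist dose plus 3 SD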;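 note: isoproterenol raises cAMP through native beta-adrenoceptor Gs so signal bypasses D1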
Large screens that a line does not name were inactive (follow-up assays come after a bar, where shown).

COc1ccc(Cc2nnc(NC(=O)Cc3cccs3)s2)cc1OC	D1 mod 17 | D1 mod confirm 27116 | D1 no dopamine inactive | Isoprot counter 4196
N#Cc1cc2c(nc1SCc1cccnc1)CCCC2	D1 mod 9.63 | D1 mod confirm 12820 | D1 no dopamine inactive | Isoprot counter 3440
CCOC(=O)C1=C(C)NC(=O)NC1c1cc(Br)c(O)c(OC)c1 (centres undefined)	none
O=CNCC(=O)NCCc1ccc(Cl)cc1	none
N#Cc1c(N)n(C2CCCCC2)c2nc3ccccc3nc12	D1 mod 3.31 | D1 mod confirm 10836 | D1 no dopamine inactive | Isoprot counter 3052
CC1(C)Cc2c(C#N)c(N)sc(=S)c2CO1	D1 mod 9.1 | D1 mod confirm 17212 | D1 no dopamine inactive | Isoprot counter 3788
COC(=O)CCC(=O)Nc1ccc(NC(=O)CCC(=O)OC)cc1	none
CCOC(=O)c1[nH]nc2c1C(=O)N(Cc1ccccc1)C2=O	none (no result: D1 mod)
CC1(C)Cc2c(c(-c3ccco3)[nH]c(=O)c2C#N)CO1	D1 mod 4.3 | D1 mod confirm 15660 | D1 no dopamine inactive | Isoprot counter 3284
CC(C)CSc1nc2c(c(=O)[nH]c(=O)n2C)n1CCc1ccccc1	D1 mod 18.9 | D1 mod confirm 14104 | D1 no dopamine inactive | Isoprot counter 4516
Cc1cc(Nc2cccc(C)c2C)n2nc(C)nc2n1	none (no result: D1 mod)
C=CCOC(=O)C1=C(C)NC(=O)NC1c1cn(-c2ccccc2)nc1-c1cccs1 (centres undefined)	none
O=S(=O)(c1ccccc1)N1C2CCC1CC(O)(c1cccnc1)C2 (centres undefined)	none
C/C(Cl)=C\Cn1c(N2CCCC2)nc2c1c(=O)[nH]c(=O)n2C	D1 mod 10.5 | D1 mod confirm 16008 | D1 no dopamine inactive | Isoprot counter 4536
C/C(Cl)=C/Cn1c(N2CCCC2)nc2c1c(=O)n(C)c(=O)n2C	S1P3 ag 8.7, D1 mod 8.45 | D1 mod confirm 7912 | Isoprot counter inactive
COc1ccc(N/C(C)=C2/C(=O)C(=O)N(CCO)C2c2ccc(Br)cc2)cc1 (centres undefined)	none (no result: D1 mod)
N#Cc1c2c(nc(N)c1-c1ccccc1)CCCCC2	D1 mod 4.52 (no result: S1P1 ag pot, S1P3 ag) | D1 mod confirm 7208 | D1 no dopamine inactive | Isoprot counter inactive
CC(=O)NCC1=C(NC(C)=O)C2CC1C(C)(C)C2C (centres undefined)	none
CCOC(=O)c1sc2nc(N3CCOCC3)c3c(c2c1N)CC(C)(C)N(C)C3	D1 mod 3.1 (no result: S1P1 ag pot, S1P3 ag) | D1 mod confirm 12684 | D1 no dopamine inactive | Isoprot counter 3440
Cn1c(NC(=O)c2ccc(Cl)cc2Cl)cc(=O)n(C)c1=O	D1 mod 4.5 | D1 mod confirm 8676 | D1 no dopamine inactive | Isoprot counter 3168
Cn1nc(-c2ccc(Cl)cc2)c2cc(C(=O)N3CCC(N4CCCCC4)CC3)sc21	none (no result: D1 mod)
CCOC(=O)c1[nH]c2ccc(OCC)cc2c1NC(=O)CN1CCC2(CC1)OCCO2	none
Cc1ccc(CSc2nc3c(c(=O)[nH]c(=O)n3C)n2CCC(C)C)cc1	none
Cc1csc(NC(=O)C2CCCN(S(=O)(=O)c3ccc(Br)s3)C2)n1 (centres undefined)	none (no result: S1P1 ag pot, S1P3 ag, D1 mod)
COC(=O)C1=C(C)NC(=O)NC1C1CC=CCC1 (centres undefined)	D1 mod 3.34 (no result: M1 ag, M1 antagonist) | D1 mod confirm inactive | D1 no dopamine inactive | Isoprot counter inactive
COc1ccc(S(=O)(=O)N2CCC(C(=O)N3CCCCC3)CC2)cc1OC	D1 mod 7.6 | D1 mod confirm 12168 | D1 no dopamine inactive | Isoprot counter 3204
